{"source": "ChEMBL document CHEMBL2034871", "about": "“First-in-class, dual-action, 3,5-disubstituted indole derivatives having human nitric oxide synthase (nNOS) and norepinephrine reuptake inhibitory (NERI) activity for the treatment of neuropathic pain” (J Med Chem, 2012)", "key": {"[1]": {"molecular_target": "Nitric oxide synthase 1 (Homo sapiens, UniProt P29475)", "sequence (P29475 whole entry)": "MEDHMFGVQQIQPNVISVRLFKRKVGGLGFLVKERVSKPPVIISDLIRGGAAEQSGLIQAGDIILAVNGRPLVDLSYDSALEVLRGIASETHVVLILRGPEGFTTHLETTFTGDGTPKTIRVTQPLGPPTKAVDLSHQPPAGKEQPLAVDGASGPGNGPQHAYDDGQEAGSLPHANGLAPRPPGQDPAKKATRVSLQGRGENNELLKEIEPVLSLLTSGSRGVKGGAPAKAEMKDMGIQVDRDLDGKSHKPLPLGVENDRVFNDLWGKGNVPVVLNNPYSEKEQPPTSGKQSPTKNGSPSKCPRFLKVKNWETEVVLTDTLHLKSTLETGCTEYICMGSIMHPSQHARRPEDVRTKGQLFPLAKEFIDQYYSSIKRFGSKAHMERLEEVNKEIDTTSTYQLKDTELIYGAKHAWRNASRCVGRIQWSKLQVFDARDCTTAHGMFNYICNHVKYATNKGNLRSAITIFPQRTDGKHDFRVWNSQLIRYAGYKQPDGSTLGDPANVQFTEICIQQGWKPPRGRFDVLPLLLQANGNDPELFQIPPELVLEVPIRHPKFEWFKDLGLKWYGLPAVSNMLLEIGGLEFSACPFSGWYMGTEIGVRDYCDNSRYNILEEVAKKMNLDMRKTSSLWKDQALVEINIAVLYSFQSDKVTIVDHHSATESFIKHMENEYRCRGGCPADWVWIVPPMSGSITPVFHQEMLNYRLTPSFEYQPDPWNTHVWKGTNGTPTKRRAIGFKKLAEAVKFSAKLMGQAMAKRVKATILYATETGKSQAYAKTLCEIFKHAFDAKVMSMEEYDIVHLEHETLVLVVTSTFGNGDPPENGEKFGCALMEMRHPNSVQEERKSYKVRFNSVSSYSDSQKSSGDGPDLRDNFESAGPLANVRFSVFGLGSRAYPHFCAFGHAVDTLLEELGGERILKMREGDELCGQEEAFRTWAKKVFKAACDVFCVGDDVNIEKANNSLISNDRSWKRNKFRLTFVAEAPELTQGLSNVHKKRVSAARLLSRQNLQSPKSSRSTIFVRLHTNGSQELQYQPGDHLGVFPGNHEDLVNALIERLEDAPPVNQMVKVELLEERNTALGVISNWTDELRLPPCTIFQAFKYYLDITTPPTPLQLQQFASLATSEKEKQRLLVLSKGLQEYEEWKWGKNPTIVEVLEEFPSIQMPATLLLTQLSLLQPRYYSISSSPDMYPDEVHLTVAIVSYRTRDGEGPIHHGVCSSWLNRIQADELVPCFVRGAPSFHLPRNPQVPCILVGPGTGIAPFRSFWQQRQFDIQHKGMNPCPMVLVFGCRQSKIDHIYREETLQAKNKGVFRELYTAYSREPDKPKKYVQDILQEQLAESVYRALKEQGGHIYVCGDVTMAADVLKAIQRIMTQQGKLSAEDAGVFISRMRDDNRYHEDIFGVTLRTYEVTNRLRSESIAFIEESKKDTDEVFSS", "experiment": "Inhibition of human nNOS expressed in baculovirus-infected insect sf9 cells assessed as conversion of [3H]-L-arginine to [3H]-L-citrulline preincubated for 15 mins with compound measured after 45 mins by scintillation counting"}, "[2]": {"molecular_target": "T1, Nitric oxide synthase 3 (Homo sapiens, UniProt P29474)", "T1 sequence (P29474 whole entry)": "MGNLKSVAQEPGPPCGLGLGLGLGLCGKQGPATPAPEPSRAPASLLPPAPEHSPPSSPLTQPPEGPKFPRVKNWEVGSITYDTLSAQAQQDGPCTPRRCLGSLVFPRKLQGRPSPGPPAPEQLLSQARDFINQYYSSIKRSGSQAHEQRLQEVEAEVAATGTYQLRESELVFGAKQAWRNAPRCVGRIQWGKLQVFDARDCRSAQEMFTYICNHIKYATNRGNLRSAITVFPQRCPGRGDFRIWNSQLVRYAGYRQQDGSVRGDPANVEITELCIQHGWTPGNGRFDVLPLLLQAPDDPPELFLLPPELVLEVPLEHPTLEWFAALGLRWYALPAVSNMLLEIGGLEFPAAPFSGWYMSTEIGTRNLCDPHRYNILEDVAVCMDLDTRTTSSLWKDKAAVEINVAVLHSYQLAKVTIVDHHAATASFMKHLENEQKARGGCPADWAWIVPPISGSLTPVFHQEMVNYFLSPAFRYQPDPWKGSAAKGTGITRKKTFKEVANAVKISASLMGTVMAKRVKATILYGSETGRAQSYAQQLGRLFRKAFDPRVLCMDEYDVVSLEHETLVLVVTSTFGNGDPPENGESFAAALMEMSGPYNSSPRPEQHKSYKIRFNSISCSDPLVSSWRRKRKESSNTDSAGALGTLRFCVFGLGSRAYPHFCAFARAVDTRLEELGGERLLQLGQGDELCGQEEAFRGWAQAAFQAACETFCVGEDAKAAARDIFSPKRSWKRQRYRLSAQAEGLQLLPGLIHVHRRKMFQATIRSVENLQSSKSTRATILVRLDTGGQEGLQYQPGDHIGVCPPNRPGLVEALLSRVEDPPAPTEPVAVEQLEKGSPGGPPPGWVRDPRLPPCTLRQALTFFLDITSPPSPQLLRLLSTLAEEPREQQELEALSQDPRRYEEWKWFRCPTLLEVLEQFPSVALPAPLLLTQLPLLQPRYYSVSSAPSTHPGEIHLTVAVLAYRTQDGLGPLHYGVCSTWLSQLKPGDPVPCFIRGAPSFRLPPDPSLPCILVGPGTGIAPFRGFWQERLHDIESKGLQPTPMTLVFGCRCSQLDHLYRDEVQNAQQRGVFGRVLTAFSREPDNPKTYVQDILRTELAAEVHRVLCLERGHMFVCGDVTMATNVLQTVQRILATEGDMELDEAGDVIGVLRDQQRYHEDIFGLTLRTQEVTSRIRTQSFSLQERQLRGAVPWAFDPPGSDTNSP", "experiment": "Inhibition of human eNOS expressed in baculovirus-infected insect sf9 cells assessed as conversion of [3H]-L-arginine to [3H]-L-citrulline preincubated for 15 mins with compound measured after 45 mins by scintillation counting"}, "[3]": {"molecular_target": "Nitric oxide synthase, inducible (Homo sapiens, UniProt P35228)", "sequence (P35228 whole entry)": "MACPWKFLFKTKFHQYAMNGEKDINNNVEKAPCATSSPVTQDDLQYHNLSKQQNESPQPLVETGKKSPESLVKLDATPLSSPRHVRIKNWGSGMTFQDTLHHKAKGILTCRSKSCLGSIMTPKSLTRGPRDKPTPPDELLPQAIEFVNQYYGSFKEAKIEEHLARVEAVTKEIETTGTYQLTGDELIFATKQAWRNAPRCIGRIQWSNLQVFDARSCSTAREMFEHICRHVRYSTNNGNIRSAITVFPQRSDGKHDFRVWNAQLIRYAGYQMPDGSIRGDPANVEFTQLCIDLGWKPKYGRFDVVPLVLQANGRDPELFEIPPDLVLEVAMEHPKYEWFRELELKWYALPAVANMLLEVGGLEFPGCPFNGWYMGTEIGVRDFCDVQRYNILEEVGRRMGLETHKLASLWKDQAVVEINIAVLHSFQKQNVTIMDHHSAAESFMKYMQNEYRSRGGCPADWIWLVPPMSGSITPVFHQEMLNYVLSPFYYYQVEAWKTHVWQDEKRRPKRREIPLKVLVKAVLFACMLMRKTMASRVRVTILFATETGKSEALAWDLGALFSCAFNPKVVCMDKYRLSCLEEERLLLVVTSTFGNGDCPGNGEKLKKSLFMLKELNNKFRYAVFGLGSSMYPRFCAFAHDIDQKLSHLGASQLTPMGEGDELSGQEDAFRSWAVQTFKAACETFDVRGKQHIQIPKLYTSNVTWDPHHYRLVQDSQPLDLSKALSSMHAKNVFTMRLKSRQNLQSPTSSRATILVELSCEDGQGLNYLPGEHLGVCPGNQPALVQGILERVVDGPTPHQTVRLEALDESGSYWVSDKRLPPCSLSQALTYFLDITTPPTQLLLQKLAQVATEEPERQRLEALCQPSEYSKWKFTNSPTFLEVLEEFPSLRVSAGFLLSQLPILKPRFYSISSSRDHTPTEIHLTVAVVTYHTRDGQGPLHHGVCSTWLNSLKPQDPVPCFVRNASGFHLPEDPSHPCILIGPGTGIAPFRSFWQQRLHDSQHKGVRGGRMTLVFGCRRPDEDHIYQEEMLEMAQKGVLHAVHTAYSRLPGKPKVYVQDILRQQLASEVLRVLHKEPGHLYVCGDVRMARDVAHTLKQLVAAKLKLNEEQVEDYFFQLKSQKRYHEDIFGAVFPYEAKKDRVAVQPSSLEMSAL", "experiment": "Inhibition of human iNOS expressed in baculovirus-infected insect sf9 cells assessed as conversion of [3H]-L-arginine to [3H]-L-citrulline preincubated for 15 mins with compound measured after 45 mins by scintillation counting"}, "[4]": {"species_on_record": "Homo sapiens", "experiment": "Selectivity ratio of IC50 for human eNOS to IC50 for human nNOS", "method_in_brief": "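Recombinant human nNOS and eNOS made in baculovirus-infected Sf9 cells. Buffer: 40 mM HEPES pH 7.4 with 2.4 mM CaCl2, 1 mM MgCl2, 1 mg/mL BSA, 1 mM EDTA, 1 mM DTT, 1 μM FMN/FAD, 10 μM BH4, 1 mM NADPH and 1.2 μM CaM. Compound preincubated 15 min at RT. Started with 24 μM L-arginine plus [3H]arginine. [3H]citrulline separated on DOWEX and counted; background from L-NMMA control; duplicates.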"}, "[5]": {"molecular_target": "Sodium-dependent noradrenaline transporter (Homo sapiens, UniProt P23975)", "sequence (P23975 whole entry)": "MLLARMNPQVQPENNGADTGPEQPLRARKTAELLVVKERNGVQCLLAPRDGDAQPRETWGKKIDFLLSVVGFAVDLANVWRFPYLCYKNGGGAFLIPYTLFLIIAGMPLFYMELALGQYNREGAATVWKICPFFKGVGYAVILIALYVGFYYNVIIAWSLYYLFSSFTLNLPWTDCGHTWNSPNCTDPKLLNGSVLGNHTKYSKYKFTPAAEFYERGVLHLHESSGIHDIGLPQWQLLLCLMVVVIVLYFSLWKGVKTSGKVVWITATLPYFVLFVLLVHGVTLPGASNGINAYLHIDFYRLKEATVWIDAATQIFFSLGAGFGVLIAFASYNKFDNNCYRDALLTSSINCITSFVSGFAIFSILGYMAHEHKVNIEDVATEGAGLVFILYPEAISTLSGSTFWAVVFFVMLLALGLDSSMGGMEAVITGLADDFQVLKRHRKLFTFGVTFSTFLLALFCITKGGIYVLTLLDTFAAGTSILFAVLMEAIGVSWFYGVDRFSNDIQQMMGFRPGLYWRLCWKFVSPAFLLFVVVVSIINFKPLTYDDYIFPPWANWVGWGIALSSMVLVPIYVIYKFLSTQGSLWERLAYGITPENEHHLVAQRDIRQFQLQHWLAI", "experiment": "Displacement of [3H]nisoxetine from human NET expressed in CHO cells after 120 mins by scintillation counting", "format": "cell-based", "method_in_brief": "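Membranes from hNET-transfected CHO cells (20 μg protein) incubated 120 min at 4 °C with 1 nM [3H]nisoxetine in 50 mM Tris-HCl pH 7.4, 120 mM NaCl, 5 mM KCl. Nonspecific binding defined with 1 μM desipramine. Filtered on PEI-soaked GF/B and counted.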"}, "[6]": {"molecular_target": "Cytochrome P450 3A4 (Homo sapiens, UniProt P08684)", "sequence (P08684 whole entry)": "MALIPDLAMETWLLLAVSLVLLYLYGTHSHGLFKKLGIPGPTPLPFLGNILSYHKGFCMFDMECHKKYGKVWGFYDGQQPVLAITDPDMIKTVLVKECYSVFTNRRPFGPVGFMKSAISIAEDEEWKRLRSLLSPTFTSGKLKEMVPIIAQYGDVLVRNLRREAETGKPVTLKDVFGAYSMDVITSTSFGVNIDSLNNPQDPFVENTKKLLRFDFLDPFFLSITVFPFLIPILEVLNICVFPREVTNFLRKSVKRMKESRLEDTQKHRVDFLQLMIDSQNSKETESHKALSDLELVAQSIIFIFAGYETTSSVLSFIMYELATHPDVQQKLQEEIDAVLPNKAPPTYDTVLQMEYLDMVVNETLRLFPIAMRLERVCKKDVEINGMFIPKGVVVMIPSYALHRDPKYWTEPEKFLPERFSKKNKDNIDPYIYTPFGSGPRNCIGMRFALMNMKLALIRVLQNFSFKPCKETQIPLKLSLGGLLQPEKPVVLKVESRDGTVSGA", "experiment": "Inhibition of CYP3A4", "format": "ADME"}, "[7]": {"molecular_target": "T2, Cytochrome P450 1A2 (Homo sapiens, UniProt P05177)", "T2 sequence (P05177 whole entry)": "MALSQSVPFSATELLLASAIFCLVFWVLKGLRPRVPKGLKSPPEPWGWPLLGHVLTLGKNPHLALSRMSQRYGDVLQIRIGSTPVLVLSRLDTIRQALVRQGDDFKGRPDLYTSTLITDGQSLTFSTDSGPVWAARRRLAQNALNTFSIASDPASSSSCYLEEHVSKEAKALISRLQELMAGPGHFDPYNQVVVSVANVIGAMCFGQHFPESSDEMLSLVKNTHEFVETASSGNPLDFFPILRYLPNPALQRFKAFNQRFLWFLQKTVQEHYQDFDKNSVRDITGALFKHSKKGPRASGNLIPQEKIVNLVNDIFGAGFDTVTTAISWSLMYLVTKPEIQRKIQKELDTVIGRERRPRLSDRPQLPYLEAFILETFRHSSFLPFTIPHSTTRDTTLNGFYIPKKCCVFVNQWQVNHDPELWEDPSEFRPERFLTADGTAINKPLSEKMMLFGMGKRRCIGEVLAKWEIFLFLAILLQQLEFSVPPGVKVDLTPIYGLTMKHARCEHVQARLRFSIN", "experiment": "Inhibition of CYP1A2", "format": "ADME", "settings": "read-out: IC50"}, "[8]": {"molecular_target": "Cytochrome P450 2C9 (Homo sapiens, UniProt P11712)", "sequence (P11712 whole entry)": "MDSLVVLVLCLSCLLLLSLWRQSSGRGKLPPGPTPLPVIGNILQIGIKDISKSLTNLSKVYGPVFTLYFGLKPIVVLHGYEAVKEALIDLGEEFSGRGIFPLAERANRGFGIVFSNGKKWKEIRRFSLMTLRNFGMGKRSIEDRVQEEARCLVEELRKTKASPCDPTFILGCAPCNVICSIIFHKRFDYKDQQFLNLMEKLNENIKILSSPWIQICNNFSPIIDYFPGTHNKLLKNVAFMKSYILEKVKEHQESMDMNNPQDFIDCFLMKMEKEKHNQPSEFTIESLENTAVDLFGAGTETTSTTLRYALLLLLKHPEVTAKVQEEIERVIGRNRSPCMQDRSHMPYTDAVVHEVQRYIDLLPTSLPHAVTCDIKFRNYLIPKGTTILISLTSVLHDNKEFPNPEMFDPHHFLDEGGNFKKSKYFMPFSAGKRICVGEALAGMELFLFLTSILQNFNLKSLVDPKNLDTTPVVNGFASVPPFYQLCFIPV", "experiment": "Inhibition of CYP2C9", "format": "ADME", "settings": "read-out: IC50"}, "[9]": {"molecular_target": "Cytochrome P450 2C19 (Homo sapiens, UniProt P33261)", "experiment": "Inhibition of CYP2C19", "format": "ADME"}, "[10]": {"molecular_target": "Cytochrome P450 2D6 (Homo sapiens, UniProt P10635)", "sequence (P10635 whole entry)": "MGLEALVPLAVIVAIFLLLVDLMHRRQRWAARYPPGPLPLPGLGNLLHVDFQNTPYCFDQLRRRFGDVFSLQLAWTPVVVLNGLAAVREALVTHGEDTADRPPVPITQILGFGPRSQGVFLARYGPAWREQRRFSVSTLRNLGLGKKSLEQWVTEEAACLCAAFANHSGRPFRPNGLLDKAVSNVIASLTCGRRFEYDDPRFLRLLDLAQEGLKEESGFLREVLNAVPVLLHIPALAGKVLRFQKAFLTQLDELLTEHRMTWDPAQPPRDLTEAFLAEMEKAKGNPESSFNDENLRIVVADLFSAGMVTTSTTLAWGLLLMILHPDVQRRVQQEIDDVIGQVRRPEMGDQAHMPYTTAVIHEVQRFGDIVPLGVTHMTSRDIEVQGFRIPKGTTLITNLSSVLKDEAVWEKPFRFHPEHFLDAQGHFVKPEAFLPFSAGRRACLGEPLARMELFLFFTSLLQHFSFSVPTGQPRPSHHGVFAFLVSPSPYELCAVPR", "experiment": "Inhibition of CYP2D6", "format": "ADME"}}}
{"smiles": "CN(C)[C@H]1CC[C@H](c2c[nH]c3ccc(NC(=N)c4cccs4)cc32)CC1", "values": [{"measurement": "IC50", "setting": "[1]", "value": 4.52, "unit": "µM"}, {"measurement": "IC50", "setting": "[2]", "value": 284, "unit": "µM"}, {"measurement": "IC50", "setting": "[3]", "value": 149, "unit": "µM"}, {"measurement": "Ratio IC50", "setting": "[4]", "value": 63}, {"measurement": "IC50", "setting": "[5]", "value": 2.2, "unit": "µM"}]}
{"smiles": "CN(C)[C@H]1CC[C@@H](c2c[nH]c3ccc(NC(=N)c4cccs4)cc32)CC1", "values": [{"measurement": "IC50", "setting": "[1]", "value": 0.35, "unit": "µM"}, {"measurement": "IC50", "setting": "[2]", "value": 17.5, "unit": "µM"}, {"measurement": "IC50", "setting": "[3]", "value": 26.5, "unit": "µM"}, {"measurement": "Ratio IC50", "setting": "[4]", "value": 51}, {"measurement": "IC50", "setting": "[5]", "value": 0.16, "unit": "µM"}]}
{"smiles": "CN[C@H]1CC[C@@H](c2c[nH]c3ccc(NC(=N)c4cccs4)cc32)CC1", "values": [{"measurement": "IC50", "setting": "[3]", "value": "[…]"}, {"measurement": "IC50", "setting": "[6]", "value": 57.3, "unit": "µM"}]}
{"smiles": "CCN[C@H]1CC[C@@H](c2c[nH]c3ccc(NC(=N)c4cccs4)cc32)CC1", "values": [{"measurement": "IC50", "setting": "[3]", "value": 493, "unit": "µM"}, {"measurement": "IC50", "setting": "[7]", "value": "> 100", "unit": "µM"}, {"measurement": "IC50", "setting": "[8]", "value": 21.5, "unit": "µM"}, {"measurement": "IC50", "setting": "[9]", "value": 23.4, "unit": "µM"}, {"measurement": "IC50", "setting": "[10]", "value": 0.927, "unit": "µM"}]}
{"smiles": "CCN[C@H]1CC[C@H](c2c[nH]c3ccc(NC(=N)c4cccs4)cc32)CC1", "values": [{"measurement": "IC50", "setting": "[3]", "value": 155, "unit": "µM"}]}
{"smiles": "CN(C)C1CC=C(c2c[nH]c3ccc(NC(=N)c4cccs4)cc23)CC1", "note": "(racemic)", "values": [{"measurement": "IC50", "setting": "[3]", "value": 24, "unit": "µM"}]}
{"smiles": "CN[C@H]1CCC[C@@H](c2c[nH]c3ccc(NC(=N)c4cccs4)cc23)C1", "note": "(racemic)", "values": [{"measurement": "IC50", "setting": "[2]", "value": 77.6, "unit": "µM"}, {"measurement": "IC50", "setting": "[3]", "value": 54.1, "unit": "µM"}, {"measurement": "IC50", "setting": "[5]", "value": 2.4, "unit": "µM"}]}
{"smiles": "CN[C@H]1CCC[C@H](c2c[nH]c3ccc(NC(=N)c4cccs4)cc23)C1", "note": "(racemic)", "values": [{"measurement": "IC50", "setting": "[2]", "value": 7.76, "unit": "µM"}, {"measurement": "IC50", "setting": "[3]", "value": 14.5, "unit": "µM"}, {"measurement": "IC50", "setting": "[5]", "value": 0.88, "unit": "µM"}]}
{"smiles": "CCN[C@H]1CCC[C@@H](c2c[nH]c3ccc(NC(=N)c4cccs4)cc23)C1", "note": "(racemic)", "values": [{"measurement": "IC50", "setting": "[3]", "value": 19.2, "unit": "µM"}, {"measurement": "IC50", "setting": "[5]", "value": 1.7, "unit": "µM"}]}
{"smiles": "CCN[C@H]1CCC[C@H](c2c[nH]c3ccc(NC(=N)c4cccs4)cc23)C1", "note": "(racemic)", "values": [{"measurement": "IC50", "setting": "[3]", "value": 54.2, "unit": "µM"}, {"measurement": "IC50", "setting": "[5]", "value": 0.76, "unit": "µM"}]}
{"smiles": "CCNC1CC=C(c2c[nH]c3ccc(NC(=N)c4cccs4)cc23)CC1", "note": "(racemic)", "values": [{"measurement": "Ratio IC50", "setting": "[4]", "value": 28}]}
{"smiles": "CN(C)C1CC=C(c2c[nH]c3ccc(/N=C(\\N)c4cccs4)cc23)CC1", "note": "(racemic)", "values": [{"measurement": "Ratio IC50", "setting": "[4]", "value": 17}]}
{"smiles": "CNC1CC=C(c2c[nH]c3ccc(/N=C(\\N)c4cccs4)cc23)CC1", "note": "(racemic)", "values": [{"measurement": "Ratio IC50", "setting": "[4]", "value": 19}]}
{"smiles": "CN(C)C1CC=C(c2c[nH]c3ccc(NC(=N)c4cccs4)cc23)CC1", "note": "(single isomer, unassigned; (+))", "values": [{"measurement": "IC50", "setting": "[1]", "value": 0.84, "unit": "µM"}]}
{"smiles": "CN(C)C1CC=C(c2c[nH]c3ccc(/N=C(\\N)c4cccs4)cc23)CC1", "note": "(single isomer, unassigned; (+))", "values": [{"measurement": "Ratio IC50", "setting": "[4]", "value": 114}]}
{"smiles": "CN(C)C1CC=C(c2c[nH]c3ccc(NC(=N)c4cccs4)cc23)CC1", "note": "(single isomer, unassigned; (-))", "values": [{"measurement": "IC50", "setting": "[1]", "value": 0.86, "unit": "µM"}]}
{"smiles": "CNC1CCCC(c2c[nH]c3ccc(NC(=N)c4cccs4)cc23)C1", "note": "(single isomer, unassigned; (-))", "values": [{"measurement": "IC50", "setting": "[3]", "value": 70, "unit": "µM"}]}
{"smiles": "CN(C)C1CC=C(c2c[nH]c3ccc(/N=C(\\N)c4cccs4)cc23)CC1", "note": "(single isomer, unassigned; (-))", "values": [{"measurement": "Ratio IC50", "setting": "[4]", "value": 54}]}
